In article PMC6247064 (Cancer Science, 2018):
Several values for one entry are separate records, joined by “and”; a condition that tells them apart may be missing. Equal values may be shown once.

Tested on: advanced solid tumors
Experiment: Phase 1 study: antitumor activity by RECIST version 1.1
Type: in vivo, human
Procedure, shortened: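 Adults with advanced solid tumors received the test compound at 80 or 105 mg/m2 by IV infusion on day 1 of each 14-day cycle. Tumors were measured by CT or MRI and scored with RECIST 1.1. Best overall response was the best response recorded from the start of treatment until disease progression. Patients counted if they had baseline and post-baseline tumor measurements.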

Structure (SMILES): COc1cccc(OCCCN)c1-c1cc(Nc2cnc(C#N)cn2)n[nH]1 [Prexasertib]
- Maximum tumor shrinkage from baseline, individual patients with esophageal SCC (80 mg/m^2, two patients with BOR of stable disease): 20% and 13%
- BOR progressive disease (80 mg/m^2 group, 2 of 6 patients): 33.3%
- BOR stable disease (80 mg/m^2 group, 4 of 6 patients): 66.7%
- BOR progressive disease (105 mg/m^2 group, 1 of 5 evaluable patients): 20.0%
- BOR stable disease (105 mg/m^2 group, 4 of 5 evaluable patients): 80.0%
- Complete response or partial response (all patients): No patients in the study had a complete response or partial response
- Best overall response of stable disease (patients with baseline and post-baseline tumor measurements, both doses): 8 of 11
